Compound activity from PubChem BioAssay.
This is a sample that favours compounds with a hit; in the whole collection about 3.2% have one here.
HTRA1 inh = inhibitors of human serine peptidase HTRA1 | Q92743 | 0.5% of 340,000 active | AID 504803 | recombinant HTRA1, FP-rhodamine activity-based probe, fluorescence polarization | inhibition, % at 5.96 µM; in the data active means inhibition above about 36%
rCAG binder = binds r(CAG) RNA repeats | 1.3% of 370,000 active | inhibition, % at 3 µM | r(CAG) RNA repeat, TO-PRO-1 dye displacement fluorescence;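 active means inhibition above the plate cutoff, the mean of all test compounds on that plate plus 3 SD, cut at about 35% in these data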;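 further: higher means more dye released from RNA so lower well fluorescence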
PRMT1 FP inh = inhibitors of human PRMT1 | 1.3% of 370,000 active | recombinant PRMT1, activity-based probe fluorescence polarization | Q99873 | inhibition, % at 2.79 µM | AID 652257;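 active means inhibition above about 21% made by adding two undisclosed values, limit read from the data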
Target sequence (Q99873 whole entry, looked up): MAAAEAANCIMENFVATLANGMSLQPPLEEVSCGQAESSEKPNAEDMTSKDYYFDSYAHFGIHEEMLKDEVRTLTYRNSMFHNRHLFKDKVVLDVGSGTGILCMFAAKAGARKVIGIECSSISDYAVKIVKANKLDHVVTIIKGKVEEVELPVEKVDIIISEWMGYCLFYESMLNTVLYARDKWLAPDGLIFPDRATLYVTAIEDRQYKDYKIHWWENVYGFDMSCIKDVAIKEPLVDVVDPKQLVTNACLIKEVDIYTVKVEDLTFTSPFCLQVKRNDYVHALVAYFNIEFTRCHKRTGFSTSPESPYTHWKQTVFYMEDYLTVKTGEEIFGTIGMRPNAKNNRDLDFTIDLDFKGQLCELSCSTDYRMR
DAGLB inhibitor = diacylglycerol lipase beta (human) inhibition | HEK293T DAGLB membrane lysate, EnzChek fluorogenic substrate | inhibition, % at 5.17 µM | 0.059% of 340,000 active | Q8NCG7; in the data active means inhibition above about 34%
ABHD4 inh = inhibits mouse alpha/beta hydrolase domain 4. Q8VD66. purified mABHD4, FP-Rh probe fluorescence polarization. 0.54% of 370,000 active. inhibition, % at 8.92 µM;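 active means inhibition exceeding the mean over every tested compound plus 3 SD, cut at about 30% in these data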
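Material: mouse ABHD4 enzyme, wild type; Benchmarks: S159A mutant high control, sample median low control; Buffer or medium: HEPES pH 7.0, NaCl, Pluronic buffer; Signal: fluorescence polarization; Read-out: percent inhibition of probe binding, normalized to plate controls; Timing: pre-incubation 45 min, probe exposure 60 min, at 25 °C; Dosing: 8.92 µM, single dose.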
LEDGF integ inh = blocks HIV-1 LEDGF/p75-dependent DNA integration | TR-FRET IN-LEDGF/p75 DNA integration, Eu/Cy5 | inhibition, % at 3.7 µM | 0.64% of 370,000 active;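 active means inhibition above the screen-wide mean plus 3 SD, cut at about 13% in these data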;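 further: signal is the Cy5 over europium emission ratio at 671 and 618 nm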
IN multimer act = counter-screen for LEDGF/p75 integration inhibitors: HIV-1 integrase multimerization activators. 17% of 2,000 active. shares compounds with LEDGF integ inh. activation, % at 7.7 µM. TR-FRET HIV-1 integrase multimerization, biochemical; in the data active means activation above about 8.9%
TRFRET interf = counter-screen for LEDGF/p75 integration inhibitors: TR-FRET optical interference; shares compounds with LEDGF integ inh; TR-FRET optical interference counterscreen, HIV-1 IN multimerization; inhibition, % at 7.7 µM; 2,000 tested, under 10 active; AID 1053135;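 active means inhibition above the mean over all tested compounds plus 3 SD, which no compound reached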
IN-LEDGF confirm = LEDGF/p75-dependent HIV-1 integration inhibition, confirmation. shares compounds with LEDGF integ inh. TR-FRET LEDGF/p75-dependent HIV-1 integration, biochemical. inhibition, % at 3.7 µM. 36% of 2,000 active. AID 1053136; in the data active means inhibition above about 14%
Numbers stand for hits; . = inactive; / = no result shown.

SMILES | HTRA1 inh | rCAG binder | PRMT1 FP inh | DAGLB inhibitor | ABHD4 inh | LEDGF integ inh | IN multimer act | TRFRET interf | IN-LEDGF confirm
Cc1cc(NC(=O)CSc2nnc(COc3ccccc3)n2Cc2ccco2)no1 | . | . | . | . | . | . | / | / | /
CC1CCN(C(=O)COC(=O)c2ccc(Br)o2)CC1 | . | . | . | . | . | 22 | . | . | .
O=C1CN(C(=O)COc2ccc(F)cc2Cl)c2ccccc2N1 | . | . | . | . | . | 23 | . | . | .
CCCCn1c(NC(=O)c2ccc(Br)o2)c(S(=O)(=O)c2ccccc2)c2nc3ccccc3nc21 | . | . | . | . | . | 17 | . | . | 21
O=C(O)C1C2C=CC(C2)C1C(=O)NCc1ccc(Cl)cc1Cl (configuration not stated) | . | . | . | . | . | . | / | / | /
COc1ccccc1NC(=O)COC(=O)c1ccc([N+](=O)[O-])s1 | . | . | . | . | . | 17 | . | . | 44
CC1CN(CC(=O)NN=C(c2ccccc2)c2ccccc2)CC(C)O1 (configuration not stated) | . | . | . | . | . | . | / | / | /
CC(C)(C)C(=O)Cn1ncc(Cl)c(Cl)c1=O | . | . | . | . | . | . | / | / | /
Cc1ccc(S(=O)(=O)NC2(C(F)(F)F)NC(=O)N(Cc3ccccc3)C2=O)cc1 (configuration not stated) | . | . | . | . | . | . | / | / | /
CCc1nc(NCc2cccs2)c2nnn(Cc3ccccc3)c2n1 | . | . | . | . | . | 16 | . | . | .
CCCCc1cc(=O)oc2cc(C)c(CN3CCCC3)c(O)c12 | . | . | . | . | . | 17 | . | . | 16
CCCCCn1c(NC(=O)c2ccco2)c(S(=O)(=O)c2ccc(C)cc2)c2nc3ccccc3nc21 | . | . | . | . | . | 17 | 17 | . | 21
N#Cc1nc(-c2ccc(F)cc2)oc1NCc1ccccc1 | . | . | . | . | . | 15 | . | . | .
CNC(=O)c1ccc(CN(C)CC(=O)Nc2ccccc2C(=O)NC2CC2)cc1 | . | . | . | . | . | 75 | . | . | .
CCC(CC)C(=O)N(C)c1c(C)nc2c(OCc3ccc(F)c(F)c3)cccn12 | / | . | . | / | . | 21 | . | . | .
CN(C)c1ccc(-c2[nH][nH]c(=O)c2NC(=O)c2ccc3ccccc3n2)cc1 | / | . | . | / | . | 31 | . | . | 19
Oc1cccc(Nc2ccccc2)c1 | . | . | . | . | . | 16 | 26 | . | .
Cc1cccc(NC(=S)N(CCCN2CCOCC2)C(C)c2cc3ccccc3o2)c1 (configuration not stated) | . | . | . | . | . | . | / | / | /
CCCCCC(=O)Nc1cccc(C2=NOC3(C2)C[C@@H](C(N)=O)N(C(=O)c2cc([N+](=O)[O-])cc([N+](=O)[O-])c2C)C3)c1 (some centres not stated) | . | . | . | . | . | . | / | / | /
C[C@](N)(Cc1ccc(O)c(O)c1)C(=O)O | . | . | . | . | . | 60 | . | . | .
CC1(C)CCCN(C(=O)c2coc(=O)c(Br)c2)C1 | . | . | . | . | . | 22 | 16 | . | 65
O=Cc1ccc2oc3nc4n(c(=O)c3c(=O)c2c1)CCCS4 | . | . | . | . | . | 20 | 17 | . | 32
COc1cccc(C=Nc2ccc(N3CCOCC3)cc2)c1O | . | . | . | . | . | 18 | . | . | .
CC(=O)c1c(C)[nH]c(C(=O)NNC(=O)COc2cc(C)cc(C)c2)c1C | . | . | . | . | . | . | / | / | /
CCOc1cc(/C=C2\NC(=S)N(c3c(C)n(C)n(-c4ccccc4)c3=O)C2=O)ccc1O | . | . | . | . | . | . | / | / | /
SMILES | HTRA1 inh | rCAG binder | PRMT1 FP inh | DAGLB inhibitor | ABHD4 inh | LEDGF integ inh | IN multimer act | TRFRET interf | IN-LEDGF confirm
COc1ccc(Cl)cc1NC(=O)CN1CCN(S(=O)(=O)c2ccc(F)cc2)CC1 | . | . | . | . | . | . | / | / | /
O=Cc1ccc(-c2c(-c3ccccc3)oc3c2C(OCCCCO)CCC3)o1 (configuration not stated) | / | . | . | / | . | 30 | . | . | .
O=C(CSC1=NS(=O)(=O)c2cc(Cl)ccc2N1)NCCc1ccccc1 | . | . | . | . | . | . | / | / | /
CCCCCCCn1c(NC(=O)CC)nc2ccccc21 | . | . | . | . | . | 23 | . | . | 31
O=C(Cn1c(CN2CCCCC2)nc2ccccc2c1=O)NC1CCCCC1 | . | . | . | . | . | . | / | / | /
COC(=O)CSc1nnnn1-c1cccc2ccccc12 | . | . | . | . | . | 23 | . | . | .
O=C1OC(c2ccccc2)Cc2cc(C(=O)N3CCN(c4ccc(F)cc4)CC3)ccc21 (configuration not stated) | . | . | . | . | . | . | / | / | /
CCc1ccccc1NC(=O)N[C@@H](C)C(=O)O | . | . | . | . | . | . | / | / | /
CC1=CC2=C(OC1N(C)C)c1cccc3cccc(c13)C2=O (configuration not stated) | . | / | / | . | / | / | / | / | /
Cc1ccc(S(=O)(=O)Cc2ccc(C(=O)OCc3ccccc3)cc2)cc1 | . | . | . | . | . | . | / | / | /
CC(=C/C(=O)O)/C=C/c1ccc(Cl)o1 | . | . | . | . | . | 13 | . | . | 54
NC1=C(Br)C(=O)c2ncccc2C1=O | . | . | . | . | . | 29 | . | . | 73
N#CCc1c(C#N)c(N)nc(N2CCN(S(=O)(=O)c3ccccc3)CC2)c1C#N | . | . | . | . | . | . | / | / | /
Oc1cc(NCCc2cccnc2)cc2cccnc12 | . | . | . | . | . | 18 | . | . | 21
O=c1cc(N2CCN(c3cccc(C(F)(F)F)c3)CC2)[nH]c(=O)n1C1CCCCC1 | / | / | . | / | . | . | / | / | /
O=C(CCS(=O)(=O)c1ccc(Br)cc1)N1CCN(c2ccc(F)cc2)CC1 | . | . | . | . | . | 19 | . | . | .
Clc1ccc2nc(-c3cccc(Br)c3)c(Cc3ccccc3)n2c1 | / | . | . | / | . | . | / | / | /
CN(C)c1ccc(-c2[nH][nH]c(=O)c2NC(=O)c2ccccn2)cc1 | / | . | . | / | . | . | / | / | /
CCOC(=O)c1c(C)[nH]c(C)c1S(=O)(=O)Nc1ccc(CN2CCCCC2)cc1 | . | . | . | . | . | . | / | / | /
Cc1ccc(S(=O)(=O)Oc2ccccc2[N+](=O)[O-])cc1 | . | . | . | . | . | 35 | . | . | .
COc1ccc(C(CNC(=O)C(C)Oc2ccc(Br)cc2)N2CCCC2)cc1 (configuration not stated) | . | . | . | . | . | . | / | / | /
